Data as given in ChEMBL document CHEMBL1157663, “Acyclic nucleoside phosphonates with 5-azacytosine base moiety substituted in C-6 position” (Bioorg Med Chem, 2010).
Values after ≈ are worked out from the molar mass of the structure shown. Active and inactive are the calls of the source. No cut-off for these calls is given here.

Key:
[1] = Cytotoxicity against african green monkey Vero cells; type: cell-based; details: chlorocebus sabaeus
[2] = tested on: Human immunodeficiency virus 1; assay: Antiviral activity against HIV1 infected in human CEM cells; type: functional, organism-based; details: CCRF-CEM
Outline: (§1)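 Retroviral assay (HIV-1, HIV-2) run in human T-lymphocyte CEM cells.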

Vero = assay: Cytostatic activity against african green monkey Vero cells; type: ADME, cell-based; details: chlorocebus sabaeus
[3] = tested on: Human immunodeficiency virus 2; assay: Antiviral activity against HIV2 infected in human CEM cells; type: functional, organism-based; details: CCRF-CEM; outline: as §1
HEL = assay: Cytostatic activity against HEL cells; type: ADME, cell-based; details: human
Vaccinia virus = assay: Ratio of compound EC50 to HPMP-5-azaC EC50 for Vaccinia virus infected in HEL cells; type: functional, Orthopoxvirus vaccinia
Human alphaherpesvirus 2 = assay: Antiviral activity against Herpes simplex virus 2 infected in HEL cells; type: functional, organism-based
Outline: (§2)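 DNA-virus assay run in human embryonic lung (HEL) cell cultures.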

CCRF-CEM = assay: Cytostatic activity against human CEM cells; type: cell-based
Human alphaherpesvirus 1 = assay: Antiviral activity against Herpes simplex virus 1 infected in HEL cells; type: functional, organism-based; outline: as §2
[4] = Cytotoxicity against human CEM cells; type: cell-based; details: CEM (CCRF-CEM) cells
[5] = Cytotoxicity against HEL cells; type: cell-based; details: human
Cowpox virus = assay: Ratio of compound EC50 to HPMP-5-azaC EC50 for Cowpox virus infected in HEL cells; type: functional
Sindbis virus = assay: Antiviral activity against Sindbis virus infected in african green monkey Vero cells at 20 ug/ml; type: functional, organism-based
Human betaherpesvirus 6 = assay: Antiviral activity against Human herpesvirus 6; type: functional, organism-based
Human alphaherpesvirus 3 = assay: Antiviral activity against Varicella zoster virus infected in HEL cells; type: functional, organism-based; details: Human alphaherpesvirus 3, HEL; outline: as §2
Human betaherpesvirus 5 = assay: Antiviral activity against Human cytomegalovirus infected in HEL cells; type: functional, organism-based; details: Human betaherpesvirus 5, HEL; outline: as §2

SMILES	CC50 [1]	Activity [2]	Activity (Vero)	Activity [3]	Activity (HEL)	Ratio EC50 (Vaccinia virus)	Activity (Human alphaherpesvirus 2)	Activity (CCRF-CEM)	Activity (Human alphaherpesvirus 1)	CC50 [4]	CC50 [5]	Ratio EC50 (Cowpox virus)	Activity (Sindbis virus)	EC50 (Human betaherpesvirus 6)	EC50 (Human alphaherpesvirus 2; Human alphaherpesvirus 2, HEL)	EC50 (Human alphaherpesvirus 3)	EC50 (Human alphaherpesvirus 1; Human alphaherpesvirus 1, HEL)	EC50 (Human betaherpesvirus 5)
Cc1nc(N)nc(=O)n1C[C@@H](CO)OCP(=O)(O)O	> 100 µg/mL	inactive	Non-toxic	inactive	Non-toxic	50	inactive	Non-toxic	inactive	> 100 µg/mL	> 100 µg/mL	50						
Cc1nc(N)n(C[C@@H](CO)OCP(=O)(O)O)c(=O)n1	> 100 µg/mL	inactive	Non-toxic	inactive	Non-toxic		inactive	Non-toxic	inactive	> 100 µg/mL	> 100 µg/mL		inactive					
CCCCCCCCCCCCCCCCOCCOP1(=O)CO[C@@H](Cn2cnc(N)nc2=O)CO1 (stereo not given in full)	> 100 µg/mL	inactive	Non-toxic	inactive	Non-toxic			Non-toxic		> 100 µg/mL	> 100 µg/mL			0.008 µg/mL (≈ 0.0151 µM)	0.003 µg/mL (≈ 0.00565 µM)	≤ 0.0008 µg/mL	0.003 µg/mL (≈ 0.00565 µM)	≤ 0.00014 µg/mL
Nc1ncnc(=O)n1C[C@@H](CO)OCP(=O)(O)O	> 100 µg/mL	inactive	Non-toxic	inactive	Non-toxic		inactive	Non-toxic	inactive	> 100 µg/mL	> 100 µg/mL							
CCCCc1nc(N)nc(=O)n1C[C@@H](CO)OCP(=O)(O)O	> 100 µg/mL	inactive	Non-toxic	inactive	Non-toxic	50	inactive	Non-toxic	inactive	> 100 µg/mL	> 100 µg/mL	50						
CCCc1nc(N)nc(=O)n1C[C@@H](CO)OCP(=O)(O)O	> 100 µg/mL	inactive	Non-toxic	inactive	Non-toxic	50	inactive	Non-toxic	inactive	> 100 µg/mL	> 100 µg/mL	50						
Nc1nc(-c2ccccc2)n(C[C@@H](CO)OCP(=O)(O)O)c(=O)n1	> 100 µg/mL	inactive	Non-toxic	inactive	Non-toxic	50	inactive	Non-toxic	inactive	> 100 µg/mL	> 100 µg/mL	50						
CCc1nc(N)nc(=O)n1C[C@@H](CO)OCP(=O)(O)O	> 100 µg/mL	inactive	Non-toxic	inactive	Non-toxic	50	inactive	Non-toxic	inactive	> 100 µg/mL	> 100 µg/mL	50						
Cc1nc(N)n(C[C@@H](CO)OCP(=O)(O)OC(C)C)c(=O)n1	> 100 µg/mL	inactive	Non-toxic	inactive	Non-toxic		inactive	Non-toxic	inactive	> 100 µg/mL	> 100 µg/mL		Active					
